Assay outcomes (PubChem)
Shown is part of a subset that was picked to be rich in hits.
DTT redox prof = compounds producing H2O2 with reducing agent – biochemical, NIH compound library profiling, artefact control for MLSCN library redox annotation, primary screen; DTT-dependent redox cycling H2O2, phenol red/HRP absorbance; 100% = 100 µM peroxide control, 0% = buffer; activation, % at 10 µM; 0.03% of 200,000 active;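 active = activation of at least 50% relative to the plate's high and low controls in the primary single-dose screen; inactive = activation below 50%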;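 also: compound incubated with DTT at 0.8 mM final as the reducing agent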
Lmaj promast = reduces viability of Leishmania major promastigotes. resazurin fluorescence viability. 9% of 200,000 active. AID 1063. inhibition, % at 10 µM;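 also: promastigotes grown with compound for 44 hours at 28 °C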
G6PDH counter = inhibits Leuconostoc G6PDH, flagging false hits in G6PDH-based assays | AID 1020 | 0.12% of 200,000 active | inhibition, % at 5 µM | Purified L. mesenteroides G6PDH, diaphorase/resazurin coupled fluorescence, 45 min
PfGluPho inh = PfG6PD (Plasmodium falciparum) enzyme inhibition; PfGluPho enzyme, NADPH resazurin-diaphorase fluorescence; inhibition, % at 20 µM; 0.78% of 350,000 active;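 active = inhibition reaching at least a set limit at 20 µM in the primary screen, cut at about 59% in these data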;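 also: 0% = DMSO wells with substrate and 100% = DMSO wells lacking glucose-6-phosphate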
Diaphorase inh = counter-screen for diaphorase-based assays: diaphorase inhibitors and chemical oxidizers; diaphorase resazurin-to-resorufin fluorescence, NADH, 16 min; bacterial (C. kluyveri) enzyme, not human; inhibition, % at 20 µM; 0.69% of 190,000 active; AID 1217;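 active = primary screen inhibition at 20 µM above a set limit, cut at about 50% in these data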;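 also: plate controls were DMSO with full reaction for no effect and wells lacking NADH for full effect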
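System: Diaphorase enzyme from Clostridium kluyveri | Amount: Enzyme working solution with 0.14 U/mL diaphorase | Benchmarks: No-NADH positive control and DMSO neutral control | Signal: Fluorescence of resorufin formed from resazurin, Ex 544/Em 590 nm | Schedule: 16-min room-temperature incubation before reading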
Diaph act CS = diaphorase activation or chemical reduction counter-screen; activation factor at 20 µM; AID 1229; 0.005% of 190,000 active; Diaphorase/resazurin coupled assay, resorufin fluorescence, 16 min; stronger effect = higher value; 1 = vehicle wells, 0 = NADH-free wells;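 active = diaphorase activity raised at least twofold by the compound at 20 µM; inactive = activation factor below 2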
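Measured by – red resorufin fluorescence at 544/590 nm excitation/emission · Test system – Clostridium kluyveri diaphorase, purified enzyme · Incubation – reaction time 16 min, room temperature · Buffer or medium – 50 mM HEPES pH 7.4 with 4.542 mM MgCl2, 0.005% Tween 20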
An asterisk follows results filed as active; / = no result shown. Rule as the data show it, unless noted: active = inhibition above about 50%; inactive = the rest.

SMILES	DTT redox prof	Lmaj promast	G6PDH counter	PfGluPho inh	Diaphorase inh	Diaph act CS
COc1ccc(CNC(=O)COC(=O)/C=C/c2cccs2)cc1	0	-7	0	2	7	0.9
O=C(c1ccccc1)[C@@H]1[C@@H](C(=O)c2ccc(F)cc2)[C@@]2(C(=O)Nc3ccccc32)[C@H]2c3ccccc3C=CN12	0	74*	-5	10	22	0.8
CC1CCCCC1NC(=O)C1CCC(CNS(=O)(=O)c2cccc3cccnc23)CC1 (stereo not drawn)	/	/	/	-7	/	/
OC(CNCc1ccccc1)COCc1ccc(Cl)cc1 (stereo not drawn)	0	84*	4	1	5	0.9
O=C1CC2(CCN(C(=O)COc3ccc(Cl)cc3)CC2)Oc2ccccc21	/	/	/	-2	/	/
CC(Cc1cccs1)NC(=O)Nc1cccc(Cl)c1 (stereo not drawn)	0	68*	9	14	-3	1
Cc1ccc(C)c(OCCn2cc(/C=C(/C#N)C(=O)NCC3CCCO3)c3ccccc32)c1 (stereo not drawn)	0	98*	10	6	16	0.8
COC(=O)Cn1cnc2c(nnn2-c2cccc(OC)c2)c1=O	/	/	/	1	/	/
Cc1ccc(C)[n+](CC(=O)N2CCCCC2)c1	1	-6	3	-13	-1	1
COc1ccc(NC(=O)c2ccc(NC(=O)CN(C)CC(=O)Nc3c(C)cccc3C)cc2)cc1	/	/	/	-9	/	/
CN1CCC2(CC1)Nc1nc(SCc3ccc(Cl)cc3)nn1C1=C2CN(C)CC1	-3	97*	8	4	4	1
COc1ccc(-c2noc(CSc3nc4ccccc4c(=O)n3-c3ccccc3)n2)cc1OC	1	24	-43	13	20	0.8
Cc1ccc(S(=O)(=O)N2CCN(C3CCN(Cc4ccccc4)CC3)CC2)cc1	0	98*	5	-18	14	0.9
CN1CCN(C2=C(Cl)C(=O)N(C3CCCCC3)C2=O)CC1	18	95*	0	-10	20	0.8
Nc1ccc(Oc2cc(N)cc(Oc3ccccc3)c2)cc1	/	/	/	17	/	/
O=C(CCN1CCCCC1)c1ccc2c(c1)OCCO2	-10	26	1	5	12	0.9
O=C(NCc1cccc(C(F)(F)F)c1)c1ccc2c(c1)OCO2	/	/	/	-4	/	/
Cc1ccc(-n2ncc(C(=O)Nc3ccc(Cl)cc3)c2C2CCNCC2)cc1C	0	99*	15	14	-3	1
O=C(C1=C[C@@H](C2CCCCC2)C[C@@H](OCc2ccc(CO)cc2)O1)N1CCN(Cc2ccc3c(c2)OCO3)CC1	3	57*	12	26	29	0.7
Cc1ccc(OCc2nnc(SCC(=O)Nc3cccc4ccccc34)n2-c2ccccc2)cc1	1	95*	12	17	20	0.8
O=C(NC(=S)Nc1nc2ccccc2s1)c1ccco1	0	9	-8	-2	24	0.8
COc1cc(CC(=O)Nc2ccc(S(=O)(=O)N(C)C)cc2)cc(OC)c1OC	-2	1	20	-6	-2	1
Cc1ccc(S(=O)(=O)N(CC(=O)N2CCC(C)CC2)c2ccccc2)cc1	0	6	6	-3	4	1
CNCCCOc1cccc(OC(C)C)c1	0	1	4	4	11	0.9
O=C(Nc1nnc(-c2ccccn2)o1)c1cccc(Br)c1	1	24	-10	-9	12	0.9
SMILES	DTT redox prof	Lmaj promast	G6PDH counter	PfGluPho inh	Diaphorase inh	Diaph act CS
CCCc1nnc(NC(=O)CCC(=O)N2CCN(C3c4ccccc4-c4ccccc43)CC2)s1	1	-6	-17	7	2	1
Cc1cc(C)nc(SCC(=O)N/N=C/c2cccnc2)n1	/	/	/	-4	/	/
CC(C)(C)NC(=O)CN(C(=O)c1snc(C(=O)NC2CCCCC2)c1N)c1ccc(F)cc1	/	/	/	-5	/	/
Cc1ccc(C)c(Nc2c([N+](=O)[O-])cc(C(=O)N3CC(=O)Nc4ccccc43)cc2[N+](=O)[O-])c1	3	96*	8	19	21	0.8
CCCN(CCC)C1=CC(=[N+]2CCCC2)CC(C)(C)C1	0	100*	9	0	4	1
CC(=O)c1ccc(N=C2SCCCN2C(=O)C2CCCC2)cc1	0	64*	1	0	5	1
O=C(CC1Nc2ccccc2NC1=O)Nc1cc(Cl)cc(Cl)c1 (stereo not drawn)	6	51*	2	-7	19	0.8
O=C(NCCN1CCc2ccccc2C1)C1CCN(S(=O)(=O)N2CCC3(CC2)OCCO3)CC1	2	-6	16	1	5	1
CC(C)CC(=O)Nc1cccc(C(C)O)c1 (stereo not drawn)	1	-5	3	/	16	0.8
OCC1(CCOc2ccccc2)CCN(C2Cc3ccccc3C2)CC1	-1	88*	14	-25	8	0.9
O=C(NNc1ccccc1[N+](=O)[O-])Nc1ccc(Cl)c(Cl)c1	/	78*	13	44	18	0.8
Oc1c(C(c2ccccc2Cl)N2CCCC2)ccc2cccnc12 (stereo not drawn)	0	100*	8	-4	55*	0.4
CSc1ccccc1NC(=O)CO/N=C(\C)c1cc2ccccc2o1	0	95*	8	-5	20	0.8
c1ccc(Nc2cccc(Nc3ccccc3)n2)cc1	0	24	20	57	55*	0.5
O=C(NCCC1=CCCCC1)C(=O)NCC1OCCCN1S(=O)(=O)c1ccc(F)cc1 (stereo not drawn)	-1	96*	4	1	12	0.9
COc1ccccc1NS(=O)(=O)c1ccc(N/N=C/C=C/c2ccccc2[N+](=O)[O-])c([N+](=O)[O-])c1	-1	50*	1	-10	11	0.9
CCOc1cc(CNCCc2ccc(S(N)(=O)=O)cc2)ccc1OCc1ccc(Cl)cc1	-5	101*	2	18	-4	1
CCc1cccc(C)c1NC(=O)COC(=O)c1cc([N+](=O)[O-])ccc1N1CCOCC1	/	/	/	-13	/	/
Cc1ccc(Oc2ccc(Cl)cc2NC(=O)c2ccc(F)cc2F)cc1	/	58*	-3	0	14	0.9
COc1ccc(/C=C/C(=O)Nc2cccc(S(=O)(=O)N3CCCC3)c2)cc1OC	-2	55*	-2	17	8	0.9
Cc1ccc(NC(=S)N(CCCN2CCCC(C)C2)Cc2ccco2)cc1C (stereo not drawn)	-3	96*	2	-7	2	1
COc1ccc(Nc2cc(C)nc(N3CCN(C(=O)c4ccc5c(c4)OCO5)CC3)n2)cc1	/	/	/	27	/	/
Cc1cc(C)c(CN2CCC(CO)(CCOc3ccccc3)CC2)cc1C	-1	60*	10	-1	21	0.8
